Measured values reported in ChEMBL document CHEMBL1122671, “Anticonvulsant activity of some 4-aminobenzamides” (J Med Chem, 1984).
The source made the active and inactive calls.

Assays:
[1] = system: Mus musculus; assay: Anticonvulsant activity against scMet (subcutaneous metrazole) induced seizure in mice at 30 min; ++ indicates activity at 600 mg/kg.; type: functional, organism-based; set-up: dose 600 mg/kg
[2] = system: Mus musculus; assay: Anticonvulsant activity against scMet (subcutaneous metrazole) induced seizure in mice at 4 hr; ++ indicates activity at 600 mg/kg.; type: functional, organism-based; set-up: dose 600 mg/kg
[3] = system: Mus musculus; assay: Anticonvulsant activity against MES (maximal electroshock) induced seizure in mice at 4 hr; ++ = Activity at 300 mg/kg.; type: functional, organism-based; set-up: dose 300 mg/kg
Procedure, shortened: (§1)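 Male Carworth Farms number-one mice received the compound ip in 30% polyethylene glycol 400. Doses were 30, 100 and 300 mg/kg, with 600 mg/kg in some cases. Maximal electroshock seizure protection was scored at 30 min and 4 h after dosing. Activity is coded by the lowest effective dose.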

[4] = system: Mus musculus; assay: Anticonvulsant activity against MES (maximal electroshock) induced seizure in mice at 30 min; +++ = Activity at 100 mg/kg.; type: functional, organism-based; set-up: dose 100 mg/kg; procedure, shortened: as §1
[5] = system: Mus musculus; assay: Evaluated for toxicity by using rotarod test at in mice 30 min; ++ indicates activity at 300 mg/kg,*-Loss of righting reflex at less than 300 mg/kg; type: organism-based; details: in vivo, 0.5 h
Procedure, shortened: (§2)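 Neurotoxicity in male Carworth Farms number-one mice dosed ip in 30% PEG 400 at 30, 100, 300 and sometimes 600 mg/kg, tested 30 min or 4 h later. Mice placed on a 1-in. knurled rod rotating at 6 rpm; toxicity means failure to stay on the rod for 1 min. Scored by the lowest toxic dose; footnotes record loss of righting reflex or lethality.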

[6] = system: Mus musculus; assay: Evaluated for toxicity by using rotarod test in mice at 4 hr; + indicates activity at 600 mg/kg.; type: organism-based; set-up: dose 600 mg/kg; details: in vivo; procedure, shortened: as §2
[7] = system: Mus musculus; assay: Anticonvulsant activity against MES (maximal electroshock) induced seizure in mice at 4 hr; - = no activity observed at 600 mg/Kg; type: functional, organism-based; procedure, shortened: as §1
[8] = system: Mus musculus; assay: Anticonvulsant activity against scMet (subcutaneous metrazole) induced seizure in mice at 30 min; - = no activity observed at 600 mg/Kg; type: functional, organism-based
[9] = system: Mus musculus; assay: Anticonvulsant activity against MES (maximal electroshock) induced seizure in mice at 30 min; - = no activity observed at 600 mg/Kg; type: functional, organism-based; procedure, shortened: as §1
[10] = system: Mus musculus; assay: Anticonvulsant activity against scMet (subcutaneous metrazole) induced seizure in mice at 4 hr; - = no activity observed at 600 mg/Kg; type: functional, organism-based
[11] = system: Mus musculus; assay: Evaluated for toxicity by using rotarod test in mice at 4 hr; - = no activity observed at 600 mg/Kg; type: organism-based; details: in vivo; procedure, shortened: as §2
[12] = system: Mus musculus; assay: Evaluated for toxicity by using rotarod test at in mice 30 min; - = no activity observed at 600 mg/Kg; type: organism-based; details: in vivo, 0.5 h; procedure, shortened: as §2
[13] = system: Mus musculus; assay: Anticonvulsant activity against scMet (subcutaneous metrazole) induced seizure in mice at 30 min; - = No activity at 600 mg/kg.; type: functional, organism-based; set-up: dose 600 mg/kg
Procedure, shortened: (§3)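 Male Carworth Farms number-one mice dosed ip (30% PEG 400) at 30, 100, 300 and in some cases 600 mg/kg. Pentylenetetrazole 85 mg/kg given sc as a 0.5% solution in the posterior midline, at 30 min or 4 h. Protection means no clonic spasm of at least 5 s within 30 min. Scored by the lowest protective dose.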

[14] = system: Mus musculus; assay: Anticonvulsant activity against scMet (subcutaneous metrazole) induced seizure in mice at 4 hr; ++ = Activity at 300 mg/kg.; type: functional, organism-based; set-up: dose 300 mg/kg
[15] = system: Mus musculus; assay: Anticonvulsant activity against MES (maximal electroshock) induced seizure in mice at 4 hr; +++ = Activity at 100 mg/kg.; type: functional, organism-based; set-up: dose 100 mg/kg; procedure, shortened: as §1
[16] = organism: Mus musculus; assay: Evaluation of inhibitory activity against scMet induced convulsions in mice; NA = No activity.; type: functional, organism-based
[17] = system: Mus musculus; assay: Evaluated for toxicity by using rotarod test at in mice 30 min; +++ = Activity at 100 mg/kg, *-Loss of righting reflex at less than 300 mg/kg; type: organism-based; details: in vivo, 0.5 h; procedure, shortened: as §2
[18] = system: Mus musculus; assay: Evaluated for toxicity by using rotarod test in mice at 4 hr; ++ = Activity at 300 mg/kg.; type: organism-based; set-up: dose 300 mg/kg; details: in vivo; procedure, shortened: as §2
[19] = organism: Mus musculus; assay: Evaluation of neurologic deficit by rotarod procedure in mice; type: functional
Procedure, shortened: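 Male Carworth Farms number-one mice were dosed ip (30% PEG 400 vehicle) and placed on a 1-in. knurled plastic rod rotating at 6 rpm. Neurotoxicity meant failure to stay on the rod for 1 min. TD50 was determined graphically.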

[20] = Protective index (PI) which is defined as the ratio of TD50 to the ED50 (MES).; type: functional
Procedure, shortened: (§4)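 Both values come from ip dosing in 30% PEG 400 to male Carworth Farms number-one mice and were derived by the graphical method.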

[21] = system: Mus musculus; assay: Anticonvulsant activity against MES (maximal electroshock) induced seizure in mice at 4 hr; - = No activity at 600 mg/kg.; type: functional, organism-based; set-up: dose 600 mg/kg
Procedure, shortened: (§5)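 Male Carworth Farms number-one mice; compounds in 30% polyethylene glycol 400, given ip at 30, 100 and 300 mg/kg, some also at 600 mg/kg. Maximal electroshock challenge at 30 min or 4 h after dosing. Scored by the lowest dose giving protection (++++ 30, +++ 100, ++ 300, + 600 mg/kg; - none at 600).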

[22] = system: Mus musculus; assay: Anticonvulsant activity against MES (maximal electroshock) induced seizure in mice at 30 min; + = Activity at 600 mg/kg.; type: functional, organism-based; set-up: dose 600 mg/kg; procedure, shortened: as §5
[23] = system: Mus musculus; assay: Anticonvulsant activity against scMet (subcutaneous metrazole) induced seizure in mice at 4 hr; - = No activity at 600 mg/kg.; type: functional, organism-based; set-up: dose 600 mg/kg; procedure, shortened: as §3
[24] = system: Mus musculus; assay: Evaluated for toxicity by using rotarod test at in mice 30 min; - = No activity at 600 mg/kg.; type: organism-based; set-up: dose 600 mg/kg; details: in vivo, 0.5 h; procedure, shortened: as §2
[25] = system: Mus musculus; assay: Evaluated for toxicity by using rotarod test in mice at 4 hr; - = No activity at 600 mg/kg.; type: organism-based; set-up: dose 600 mg/kg; details: in vivo; procedure, shortened: as §2
[26] = system: Mus musculus; assay: Anticonvulsant activity against scMet (subcutaneous metrazole) induced seizure in mice at 4 hr; ++ indicates activity at 300 mg/kg.; type: functional, organism-based; set-up: dose 300 mg/kg
[27] = system: Mus musculus; assay: Anticonvulsant activity against MES (maximal electroshock) induced seizure in mice at 4 hr; +++ indicates activity at 100 mg/kg.; type: functional, organism-based; set-up: dose 100 mg/kg; procedure, shortened: as §1
[28] = organism: Mus musculus; assay: Evaluation of inhibitory activity aagainst MES induced convulsions in mice.; type: functional
Procedure, shortened: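 Quantitative MES test in male Carworth Farms number-one mice. Compound in 30% polyethylene glycol 400, given ip at graded doses. Median effective dose (ED50) read by the graphical method.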

[29] = organism: Mus musculus; assay: Evaluation of inhibitory activity against scMet induced convulsions in mice; type: functional
[30] = system: Mus musculus; assay: Evaluated for toxicity by using rotarod test at in mice 30 min; +++ indicates activity at 100 mg/kg *-Loss of righting reflex at less than 600 mg/kg; type: organism-based; details: in vivo, 0.5 h; procedure, shortened: as §2
[31] = system: Mus musculus; assay: Evaluated for toxicity by using rotarod test in mice at 4 hr; ++ indicates activity at 300 mg/kg.; type: organism-based; set-up: dose 300 mg/kg; details: in vivo; procedure, shortened: as §2
[32] = Protective index (PI) which is defined as the ratio of TD50 to the ED50 (ScMet).; type: functional; procedure, shortened: as §4

**Q.** Which results are given for `CCCNC(=O)c1ccc(N)cc1`?
**A.** Activity [1]: Activity at 100 mg/kg; Activity [2]: Activity at 100 mg/kg; Activity [3]: Activity at 100 mg/kg; Activity [4]: Activity at 100 mg/kg; Toxicity [5]: activity at 300 mg/kg,*-Loss of righting reflex at less than 300 mg/kg; Toxicity [6]: activity at 300 mg/kg,*-Loss of righting reflex at less than 300 mg/kg

**Q.** Which results are given for `Nc1ccc(C(=O)NC(c2ccccc2)c2ccccc2)cc1`?
**A.** Activity [7]: Not toxic; Activity [8]: Not toxic; Activity [9]: Not toxic; Activity [10]: Not toxic; Toxicity [11]: Not toxic; Toxicity [12]: Not toxic

**Q.** With `Nc1ccc(C(=O)NCc2ccccc2)cc1` as the molecule, how does the Activity [13] read?
**A.** Not toxic

**Q.** And the Activity [14]?
**A.** Activity at 100 mg/kg

**Q.** What about the Activity [15] of the same molecule?
**A.** Activity at 100 mg/kg

**Q.** And the ED50 [16]?
**A.** inactive

**Q.** What about the Toxicity [17] of the same molecule?
**A.** Activity at 100 mg/kg, *-Loss of righting reflex at < 300 mg/kg

**Q.** What about the Toxicity [18] of the same molecule?
**A.** Activity at 100 mg/kg, *-Loss of righting reflex at < 300 mg/kg

**Q.** And the TD50 [19]?
**A.** 83.4 mg/kg

**Q.** What about the PI [20] of the same molecule?
**A.** 3.6

**Q.** Which results are given for `CNC(=O)c1ccc(N)cc1`?
**A.** Activity [13]: Not toxic; Activity [21]: Not toxic; Activity [22]: Activity at 600 mg/kg; Activity [23]: Not toxic; Toxicity [24]: Not toxic; Toxicity [25]: Not toxic

**Q.** Which results are given for `CN(Cc1ccccc1)C(=O)c1ccc(N)cc1`?
**A.** Activity [26]: Activity at 100 mg/kg; Activity [27]: Activity at 100 mg/kg; Activity [4]: Activity at 100 mg/kg; ED50 [28]: 52.6 mg/kg; ED50 [29]: 81.7 mg/kg; Toxicity [30]: activity at 100 mg/kg *-Loss of righting reflex at less than 600 mg/kg; Toxicity [31]: activity at 100 mg/kg *-Loss of righting reflex at less than 600 mg/kg; TD50 [19]: 98.1 mg/kg; PI [20]: 1.9; PI [32]: 1.2
